Publication PMC4929832 (Nature, 2016)

Legend:
[1] = biological target: PKN2 (Homo sapiens, UniProt Q16513); assay: kinase panel; assay type: biochemical
[2] = biological target: HIPK4 (Homo sapiens, UniProt Q8NE63); assay: kinase panel; assay type: biochemical
[3] = biological target: BMX (Homo sapiens, UniProt P51813); assay: kinase panel; assay type: biochemical
[4] = biological target: Alpha1A adrenergic (Homo sapiens, UniProt P35348); assay: Alpha1A adrenergic calcium flux assay; assay type: cell-based
[5] = biological target: SRMS (Homo sapiens, UniProt Q9H3Y6); assay: kinase panel; assay type: biochemical
[6] = biological target: PTK5 (Homo sapiens, UniProt P42685); assay: kinase panel; assay type: biochemical
[7] = biological target: CK1-GAMMA3 (Homo sapiens, UniProt Q9Y6M4); assay: kinase panel; assay type: biochemical
[8] = biological target: ALK5 (Homo sapiens, UniProt P36897); assay: kinase panel; assay type: biochemical
[9] = biological target: FYN (Homo sapiens, UniProt P06241); assay: kinase panel; assay type: biochemical
[10] = biological target: NEK6 (Homo sapiens, UniProt Q9HC98); assay: kinase panel; assay type: biochemical
[11] = biological target: KDR (Homo sapiens, UniProt P35968); assay: kinase panel; assay type: biochemical
[12] = biological target: CDK7 (Homo sapiens, UniProt P50613); assay: kinase panel; assay type: biochemical
[13] = biological target: NDR1 (Homo sapiens, UniProt Q15208); assay: kinase panel; assay type: biochemical
[14] = system: L858R/T790M/C797S EGFR Ba/F3 cells; assay: Ba/F3 cell proliferation; assay type: cell-based; settings: EAI045 in combination with cetuximab, 72 hours
Procedure, shortened: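 Ba/F3 cells, either parental or stably expressing mutant EGFR lines described earlier, were exposed to the test compound for 72 hours. Cell numbers were set empirically. Growth was read by MTS assay. Each point was run in six wells, and each experiment was repeated at least three times. Curves were fitted by non-linear regression to a sigmoidal dose response.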

[15] = biological target: TRKA (Homo sapiens, UniProt P04629); assay: kinase panel; assay type: biochemical
[16] = system: HaCaT cells; assay: Proliferation assay; assay type: cell-based; settings: Homo sapiens, 72 h, read-out: EC50 Proliferation
Procedure, shortened: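 Cells were maintained in 10% FBS/RPMI with penicillin/streptomycin and plated at 500 cells/well in 10% FBS RPMI. Serially diluted test compound was pin-transferred. Viability was read after 3 days by CellTiter-Glo luminescence and normalized to 0.1% DMSO-treated cells and empty wells. EC50 was obtained by non-linear regression curve fitting.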

[17] = biological target: RSK3 (Homo sapiens, UniProt Q15349); assay: kinase panel; assay type: biochemical
[18] = biological target: CAMK2D (Homo sapiens, UniProt Q13557); assay: kinase panel; assay type: biochemical
[19] = biological target: MARK3 (Homo sapiens, UniProt P27448); assay: kinase panel; assay type: biochemical
[20] = biological target: MEK2 (Homo sapiens, UniProt P36507); assay: kinase panel; assay type: biochemical
[21] = biological target: IRAK4 (Homo sapiens, UniProt Q9NWZ3); assay: kinase panel; assay type: biochemical
[22] = biological target: MST3 (Homo sapiens, UniProt Q9Y6E0); assay: kinase panel; assay type: biochemical
[23] = biological target: PRKX (Homo sapiens, UniProt P51817); assay: kinase panel; assay type: biochemical
[24] = biological target: TYK2 (Homo sapiens, UniProt P29597); assay: kinase panel; assay type: biochemical
[25] = biological target: IKK-BETA (Homo sapiens, UniProt O14920); assay: kinase panel; assay type: biochemical
[26] = biological target: PRKG2 (Homo sapiens, UniProt Q13237); assay: kinase panel; assay type: biochemical
[27] = biological target: CAMK1D (Homo sapiens, UniProt Q8IU85); assay: kinase panel; assay type: biochemical
[28] = biological target: AKT2 (Homo sapiens, UniProt P31751); assay: kinase panel; assay type: biochemical
[29] = biological target: JNK3 (Homo sapiens, UniProt P53779); assay: kinase panel; assay type: biochemical
[30] = biological target: Adenosine 3 receptor (Homo sapiens, UniProt P0DMS8); assay: Adenosine 3 receptor binding assay
[31] = biological target: MAP4K4 (Homo sapiens, UniProt O95819); assay: kinase panel; assay type: biochemical
[32] = biological target: JAK2 (Homo sapiens, UniProt O60674); assay: kinase panel; assay type: biochemical
[33] = biological target: SGK2 (Homo sapiens, UniProt Q9HBY8); assay: kinase panel; assay type: biochemical
[34] = biological target: MSK1 (Homo sapiens, UniProt O75582); assay: kinase panel; assay type: biochemical
[35] = biological target: DDR2 (Homo sapiens, UniProt Q16832); assay: kinase panel; assay type: biochemical
[36] = biological target: Norepinephrine Transporter (Homo sapiens, UniProt P23975); assay: Norepinephrine Transporter assay; assay type: binding
[37] = biological target: NDR2 (Homo sapiens, UniProt Q9Y2H1); assay: kinase panel; assay type: biochemical
[38] = biological target: PXR Receptor (Homo sapiens, UniProt O75469); assay: PXR Receptor antagonist assay; assay type: cell-based
[39] = biological target: PPARgamma Receptor (Homo sapiens, UniProt P37231); assay: PPARgamma Receptor antagonist assay; assay type: cell-based
[40] = biological target: DAPK1 (Homo sapiens, UniProt P53355); assay: kinase panel; assay type: biochemical
[41] = biological target: Serotonin 5HT2A (Homo sapiens, UniProt P28223); assay: Serotonin 5HT2A calcium flux assay; assay type: cell-based

DAPK1, sequence (P53355 whole entry): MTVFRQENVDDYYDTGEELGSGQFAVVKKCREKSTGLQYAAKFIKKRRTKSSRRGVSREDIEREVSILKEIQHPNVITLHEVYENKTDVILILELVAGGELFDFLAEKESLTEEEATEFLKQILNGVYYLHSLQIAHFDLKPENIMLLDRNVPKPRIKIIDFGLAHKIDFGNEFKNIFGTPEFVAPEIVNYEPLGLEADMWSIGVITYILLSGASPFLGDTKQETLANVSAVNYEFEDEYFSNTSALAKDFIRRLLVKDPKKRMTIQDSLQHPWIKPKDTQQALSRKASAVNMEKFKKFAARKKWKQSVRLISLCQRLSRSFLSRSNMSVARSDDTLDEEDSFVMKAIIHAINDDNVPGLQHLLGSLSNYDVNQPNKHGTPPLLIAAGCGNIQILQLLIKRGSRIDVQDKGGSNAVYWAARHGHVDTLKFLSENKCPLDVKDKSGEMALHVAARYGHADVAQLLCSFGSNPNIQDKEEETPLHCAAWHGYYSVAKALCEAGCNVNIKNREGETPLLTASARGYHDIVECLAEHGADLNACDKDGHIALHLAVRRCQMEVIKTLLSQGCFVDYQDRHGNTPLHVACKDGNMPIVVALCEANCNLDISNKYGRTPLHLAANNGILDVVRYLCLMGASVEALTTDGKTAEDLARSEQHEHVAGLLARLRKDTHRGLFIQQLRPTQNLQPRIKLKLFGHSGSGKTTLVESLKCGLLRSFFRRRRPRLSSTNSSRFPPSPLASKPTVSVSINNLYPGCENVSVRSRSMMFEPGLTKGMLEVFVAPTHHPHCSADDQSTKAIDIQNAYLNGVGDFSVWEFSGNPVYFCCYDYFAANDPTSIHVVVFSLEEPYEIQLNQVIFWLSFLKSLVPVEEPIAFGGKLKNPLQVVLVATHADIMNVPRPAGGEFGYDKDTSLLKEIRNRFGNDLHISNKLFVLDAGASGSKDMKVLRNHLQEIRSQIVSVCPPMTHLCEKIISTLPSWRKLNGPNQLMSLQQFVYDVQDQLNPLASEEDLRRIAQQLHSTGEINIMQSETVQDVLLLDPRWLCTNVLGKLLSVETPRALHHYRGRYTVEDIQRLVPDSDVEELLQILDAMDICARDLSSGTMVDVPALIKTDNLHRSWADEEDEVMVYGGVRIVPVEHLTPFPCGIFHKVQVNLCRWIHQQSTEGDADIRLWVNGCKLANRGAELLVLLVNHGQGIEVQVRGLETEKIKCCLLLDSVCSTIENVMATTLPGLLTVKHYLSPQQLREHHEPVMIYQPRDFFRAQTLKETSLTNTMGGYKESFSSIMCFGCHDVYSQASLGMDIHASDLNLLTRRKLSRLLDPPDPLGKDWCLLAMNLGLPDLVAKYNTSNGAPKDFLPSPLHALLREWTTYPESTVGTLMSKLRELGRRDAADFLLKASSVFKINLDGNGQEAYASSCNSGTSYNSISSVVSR
AKT2, sequence (P31751 whole entry): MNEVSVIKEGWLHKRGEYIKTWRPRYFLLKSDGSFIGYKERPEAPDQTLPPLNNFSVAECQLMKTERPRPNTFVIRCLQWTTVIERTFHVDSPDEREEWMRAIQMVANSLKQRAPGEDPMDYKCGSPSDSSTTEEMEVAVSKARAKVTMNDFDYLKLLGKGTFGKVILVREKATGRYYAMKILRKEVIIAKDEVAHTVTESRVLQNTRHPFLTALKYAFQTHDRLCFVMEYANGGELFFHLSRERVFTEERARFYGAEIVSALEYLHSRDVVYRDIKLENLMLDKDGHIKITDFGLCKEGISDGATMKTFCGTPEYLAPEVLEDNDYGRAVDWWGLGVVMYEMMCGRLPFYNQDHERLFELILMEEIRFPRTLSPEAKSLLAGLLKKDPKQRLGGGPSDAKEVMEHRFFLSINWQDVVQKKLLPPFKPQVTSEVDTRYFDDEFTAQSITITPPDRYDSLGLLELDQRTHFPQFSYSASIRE
SRMS, sequence (Q9H3Y6 whole entry): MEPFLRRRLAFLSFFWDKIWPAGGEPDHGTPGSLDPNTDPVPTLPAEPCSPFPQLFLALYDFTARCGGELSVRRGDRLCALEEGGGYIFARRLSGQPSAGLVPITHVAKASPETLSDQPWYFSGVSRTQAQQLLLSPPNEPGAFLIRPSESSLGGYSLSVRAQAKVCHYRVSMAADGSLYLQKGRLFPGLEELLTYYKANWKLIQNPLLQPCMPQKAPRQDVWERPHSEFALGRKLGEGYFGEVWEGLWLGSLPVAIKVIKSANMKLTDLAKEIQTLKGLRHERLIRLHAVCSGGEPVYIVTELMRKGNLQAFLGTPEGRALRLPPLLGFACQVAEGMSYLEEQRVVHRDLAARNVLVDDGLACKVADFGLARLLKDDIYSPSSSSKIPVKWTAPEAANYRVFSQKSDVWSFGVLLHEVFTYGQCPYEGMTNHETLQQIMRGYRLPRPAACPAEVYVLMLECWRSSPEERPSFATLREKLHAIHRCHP
PTK5, sequence (P42685 whole entry): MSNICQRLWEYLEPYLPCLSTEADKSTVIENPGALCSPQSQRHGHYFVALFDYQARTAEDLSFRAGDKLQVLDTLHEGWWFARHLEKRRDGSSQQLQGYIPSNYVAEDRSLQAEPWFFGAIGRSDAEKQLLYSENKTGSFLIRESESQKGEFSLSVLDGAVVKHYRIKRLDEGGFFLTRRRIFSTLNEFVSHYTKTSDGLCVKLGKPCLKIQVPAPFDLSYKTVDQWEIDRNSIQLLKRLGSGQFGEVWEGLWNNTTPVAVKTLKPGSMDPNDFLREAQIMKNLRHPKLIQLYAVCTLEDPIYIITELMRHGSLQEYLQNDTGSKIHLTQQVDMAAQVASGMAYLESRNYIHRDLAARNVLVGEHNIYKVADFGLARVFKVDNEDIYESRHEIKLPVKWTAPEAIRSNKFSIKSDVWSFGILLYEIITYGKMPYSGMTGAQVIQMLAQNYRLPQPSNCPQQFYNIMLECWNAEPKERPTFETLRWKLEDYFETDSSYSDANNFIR
PKN2, sequence (Q16513 whole entry): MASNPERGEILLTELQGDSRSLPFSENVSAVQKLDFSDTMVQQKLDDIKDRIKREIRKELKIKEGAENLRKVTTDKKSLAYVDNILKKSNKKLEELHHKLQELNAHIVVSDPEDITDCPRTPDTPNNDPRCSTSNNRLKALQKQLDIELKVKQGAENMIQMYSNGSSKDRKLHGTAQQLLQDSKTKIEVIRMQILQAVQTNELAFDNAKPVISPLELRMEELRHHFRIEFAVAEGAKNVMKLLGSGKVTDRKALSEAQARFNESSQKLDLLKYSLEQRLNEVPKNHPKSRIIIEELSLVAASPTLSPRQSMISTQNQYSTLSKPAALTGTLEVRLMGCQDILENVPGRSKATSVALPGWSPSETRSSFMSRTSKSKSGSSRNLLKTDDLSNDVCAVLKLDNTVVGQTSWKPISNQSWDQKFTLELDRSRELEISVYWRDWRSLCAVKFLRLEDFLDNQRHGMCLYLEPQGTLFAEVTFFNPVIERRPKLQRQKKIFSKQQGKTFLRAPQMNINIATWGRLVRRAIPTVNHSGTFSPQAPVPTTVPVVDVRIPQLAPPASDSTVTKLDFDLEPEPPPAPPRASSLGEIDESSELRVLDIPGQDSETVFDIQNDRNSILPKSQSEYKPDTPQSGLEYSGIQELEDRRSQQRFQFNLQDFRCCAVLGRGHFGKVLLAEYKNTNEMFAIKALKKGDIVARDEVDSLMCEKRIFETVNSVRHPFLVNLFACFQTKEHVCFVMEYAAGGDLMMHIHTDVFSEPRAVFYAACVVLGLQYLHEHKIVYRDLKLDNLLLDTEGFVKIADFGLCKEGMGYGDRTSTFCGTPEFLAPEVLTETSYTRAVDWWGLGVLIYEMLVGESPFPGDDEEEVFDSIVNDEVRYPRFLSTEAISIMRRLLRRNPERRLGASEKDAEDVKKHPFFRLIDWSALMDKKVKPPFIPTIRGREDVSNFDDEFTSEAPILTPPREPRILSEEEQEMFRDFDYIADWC
MARK3, sequence (P27448 whole entry): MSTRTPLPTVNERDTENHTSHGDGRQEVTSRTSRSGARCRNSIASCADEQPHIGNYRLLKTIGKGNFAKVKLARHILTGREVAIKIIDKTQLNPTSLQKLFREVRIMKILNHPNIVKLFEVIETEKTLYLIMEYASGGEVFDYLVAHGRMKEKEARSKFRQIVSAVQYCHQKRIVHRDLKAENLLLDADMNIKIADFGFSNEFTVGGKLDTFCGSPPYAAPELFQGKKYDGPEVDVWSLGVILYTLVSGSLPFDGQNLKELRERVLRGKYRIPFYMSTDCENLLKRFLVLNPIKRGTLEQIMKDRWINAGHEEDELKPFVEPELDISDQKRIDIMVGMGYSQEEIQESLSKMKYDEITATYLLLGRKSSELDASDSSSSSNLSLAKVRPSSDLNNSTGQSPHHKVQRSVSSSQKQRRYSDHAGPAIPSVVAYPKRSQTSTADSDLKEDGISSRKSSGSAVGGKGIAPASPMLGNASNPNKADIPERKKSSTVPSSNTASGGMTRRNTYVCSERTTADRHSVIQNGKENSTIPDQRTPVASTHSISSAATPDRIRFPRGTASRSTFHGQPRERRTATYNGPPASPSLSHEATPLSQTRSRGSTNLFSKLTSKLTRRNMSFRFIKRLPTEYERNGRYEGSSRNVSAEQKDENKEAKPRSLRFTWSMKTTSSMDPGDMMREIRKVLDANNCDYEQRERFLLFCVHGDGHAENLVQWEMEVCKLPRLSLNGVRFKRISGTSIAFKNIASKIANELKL
MEK2, sequence (P36507 whole entry): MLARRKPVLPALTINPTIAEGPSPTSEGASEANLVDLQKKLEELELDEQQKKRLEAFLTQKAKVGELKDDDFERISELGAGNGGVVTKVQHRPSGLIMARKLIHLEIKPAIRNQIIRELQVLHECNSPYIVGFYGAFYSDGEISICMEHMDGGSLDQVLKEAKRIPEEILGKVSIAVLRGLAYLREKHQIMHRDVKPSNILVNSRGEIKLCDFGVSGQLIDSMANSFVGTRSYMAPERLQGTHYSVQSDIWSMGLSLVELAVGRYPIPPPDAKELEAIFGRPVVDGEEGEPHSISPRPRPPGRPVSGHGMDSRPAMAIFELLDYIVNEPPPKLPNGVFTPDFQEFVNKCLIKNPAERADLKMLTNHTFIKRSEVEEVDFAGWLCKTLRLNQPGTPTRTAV

## O=C(Nc1nccs1)C(c1cc(F)ccc1O)N1Cc2ccccc2C1=O (centres unmarked) [EAI045, 2-(5-fluoro-2-hydroxyphenyl)-2-(1-oxo-2,3-dihydro-1H-isoindol-2-yl)-N-(1,3-thiazol-2-yl)acetamide]
[1]
  inhibition at 1 µM: 1%
[2]
  inhibition at 1 µM: 0%
[3]
  inhibition at 1 µM: 1%
[4]
  IC50: > 30 µM
[5]
  inhibition at 1 µM: 0%
[6]
  inhibition at 1 µM: 0%
[7]
  inhibition at 1 µM: 6%
[8]
  inhibition at 1 µM: 0%
[9]
  inhibition at 1 µM: 0%
[10]
  inhibition at 1 µM: 0%
[11]
  inhibition at 1 µM: 0%
[12]
  inhibition at 1 µM: 0%
[13]
  inhibition at 1 µM: 2%
[14]
  inhibition of proliferation: potently inhibited
[15]
  inhibition at 1 µM: 0%
[16]
  EC50: > 10 µM
[17]
  inhibition at 1 µM: 0%
[18]
  inhibition at 1 µM: 4%
[19]
  inhibition at 1 µM: 0%
[20]
  inhibition at 1 µM: 0%
[21]
  inhibition at 1 µM: 0%
[22]
  inhibition at 1 µM: 0%
[23]
  inhibition at 1 µM: 3%
[24]
  inhibition at 1 µM: 0%
[25]
  inhibition at 1 µM: 0%
[26]
  inhibition at 1 µM: 8%
[27]
  inhibition at 1 µM: 0%
[28]
  inhibition at 1 µM: 0%
[29]
  inhibition at 1 µM: 0%
[30]
  IC50: > 30 µM
[31]
  inhibition at 1 µM: 2%
[32]
  inhibition at 1 µM: 2%
[33]
  inhibition at 1 µM: 0%
[34]
  inhibition at 1 µM: 0%
[35]
  inhibition at 1 µM: 4%
[36]
  IC50: > 30 µM
[37]
  inhibition at 1 µM: 0%
[38]
  IC50: > 3 µM
[39]
  IC50: > 30 µM
[40]
  inhibition at 1 µM: 0%
[41]
  IC50: > 30 µM
